Source: ChEMBL document CHEMBL2169882, “Exploration of novel 3-substituted azetidine derivatives as triple reuptake inhibitors” (J Med Chem, 2012)
pIC50: −log10 of the molar value. The source made the active and inactive calls. The calls are words filed in the database; no cut-off is given here.

Legend:
[1] = target: T1, Sodium-dependent serotonin transporter (Homo sapiens, UniProt P31645); details: HEK293, at 0.1 µM
Target sequence in this assay (P31645 whole entry, looked up): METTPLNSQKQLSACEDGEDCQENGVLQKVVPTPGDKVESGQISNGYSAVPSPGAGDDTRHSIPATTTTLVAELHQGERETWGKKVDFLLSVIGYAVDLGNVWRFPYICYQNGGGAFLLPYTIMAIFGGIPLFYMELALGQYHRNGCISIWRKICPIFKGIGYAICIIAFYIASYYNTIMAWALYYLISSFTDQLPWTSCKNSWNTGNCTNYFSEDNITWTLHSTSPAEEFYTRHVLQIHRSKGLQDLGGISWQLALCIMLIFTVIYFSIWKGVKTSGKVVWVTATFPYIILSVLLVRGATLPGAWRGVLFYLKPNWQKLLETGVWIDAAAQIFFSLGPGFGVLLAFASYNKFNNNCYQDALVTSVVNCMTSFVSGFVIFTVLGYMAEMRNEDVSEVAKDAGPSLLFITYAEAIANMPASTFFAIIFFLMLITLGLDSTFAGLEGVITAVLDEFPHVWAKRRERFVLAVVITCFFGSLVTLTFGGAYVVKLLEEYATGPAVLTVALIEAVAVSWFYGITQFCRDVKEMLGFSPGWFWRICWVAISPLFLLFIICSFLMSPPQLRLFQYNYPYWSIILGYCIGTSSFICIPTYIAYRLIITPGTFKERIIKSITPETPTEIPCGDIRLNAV

[2] = target: T2, Sodium-dependent noradrenaline transporter (Homo sapiens, UniProt P23975); details: HEK293, at 0.1 µM
T2 sequence (P23975 whole entry): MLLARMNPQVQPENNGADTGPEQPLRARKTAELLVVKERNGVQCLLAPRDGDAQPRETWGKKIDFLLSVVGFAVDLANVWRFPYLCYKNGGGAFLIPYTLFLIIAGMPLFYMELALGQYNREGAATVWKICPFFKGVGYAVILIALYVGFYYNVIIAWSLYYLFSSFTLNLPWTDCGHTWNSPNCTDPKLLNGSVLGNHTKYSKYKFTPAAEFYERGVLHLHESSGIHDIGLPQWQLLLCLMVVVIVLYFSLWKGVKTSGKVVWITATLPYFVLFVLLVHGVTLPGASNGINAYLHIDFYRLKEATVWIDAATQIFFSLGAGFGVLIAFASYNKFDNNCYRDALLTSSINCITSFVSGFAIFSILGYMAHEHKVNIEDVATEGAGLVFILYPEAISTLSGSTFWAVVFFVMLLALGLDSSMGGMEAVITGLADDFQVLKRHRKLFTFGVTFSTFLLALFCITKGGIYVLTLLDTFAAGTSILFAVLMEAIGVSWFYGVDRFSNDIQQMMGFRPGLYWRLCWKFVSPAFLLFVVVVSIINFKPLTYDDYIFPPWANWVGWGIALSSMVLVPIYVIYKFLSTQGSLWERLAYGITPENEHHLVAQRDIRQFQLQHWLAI

[3] = target: T3, Sodium-dependent dopamine transporter (Homo sapiens, UniProt Q01959); details: HEK293, at 0.1 µM
T3 sequence (Q01959 whole entry): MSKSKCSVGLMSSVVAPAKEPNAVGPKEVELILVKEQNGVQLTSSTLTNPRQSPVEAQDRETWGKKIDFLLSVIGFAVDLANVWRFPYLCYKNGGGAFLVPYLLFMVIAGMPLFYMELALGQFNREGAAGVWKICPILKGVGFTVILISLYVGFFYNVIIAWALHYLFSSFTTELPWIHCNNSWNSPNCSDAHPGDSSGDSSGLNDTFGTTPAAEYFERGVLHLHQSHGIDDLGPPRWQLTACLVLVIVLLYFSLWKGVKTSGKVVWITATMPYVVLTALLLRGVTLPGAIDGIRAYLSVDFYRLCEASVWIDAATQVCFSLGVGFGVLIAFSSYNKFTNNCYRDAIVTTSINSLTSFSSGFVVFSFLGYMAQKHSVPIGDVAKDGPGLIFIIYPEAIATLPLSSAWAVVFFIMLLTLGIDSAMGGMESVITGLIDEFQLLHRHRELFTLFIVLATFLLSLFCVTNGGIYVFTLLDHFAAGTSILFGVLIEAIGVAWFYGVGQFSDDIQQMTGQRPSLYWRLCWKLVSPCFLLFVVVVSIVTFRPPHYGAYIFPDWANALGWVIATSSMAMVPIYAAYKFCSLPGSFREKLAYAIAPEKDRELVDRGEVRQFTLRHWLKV

Mus musculus [4] = assay: Antidepressant activity in ICR mouse assessed as reduction in immobility time at 10 mg/kg, iv after 0.5 hrs by forced swimming test; type: functional, organism-based; design: dose 10 mg/kg
Method in brief: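 ICR mice; forced swimming test following Porsolt's method. Intravenous dosing 0.5 h before the test at 2.5, 5.0 and 10.0 mg/kg. Read-out was immobility time, compared with vehicle-treated mice.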

CYP2D6 = CYP2D6 (Homo sapiens, UniProt P10635); assay: Inhibition of human recombinant CYP2D6 at 10 uM after 5 mins by fluorescence assay
CYP2D6, sequence (P10635 whole entry): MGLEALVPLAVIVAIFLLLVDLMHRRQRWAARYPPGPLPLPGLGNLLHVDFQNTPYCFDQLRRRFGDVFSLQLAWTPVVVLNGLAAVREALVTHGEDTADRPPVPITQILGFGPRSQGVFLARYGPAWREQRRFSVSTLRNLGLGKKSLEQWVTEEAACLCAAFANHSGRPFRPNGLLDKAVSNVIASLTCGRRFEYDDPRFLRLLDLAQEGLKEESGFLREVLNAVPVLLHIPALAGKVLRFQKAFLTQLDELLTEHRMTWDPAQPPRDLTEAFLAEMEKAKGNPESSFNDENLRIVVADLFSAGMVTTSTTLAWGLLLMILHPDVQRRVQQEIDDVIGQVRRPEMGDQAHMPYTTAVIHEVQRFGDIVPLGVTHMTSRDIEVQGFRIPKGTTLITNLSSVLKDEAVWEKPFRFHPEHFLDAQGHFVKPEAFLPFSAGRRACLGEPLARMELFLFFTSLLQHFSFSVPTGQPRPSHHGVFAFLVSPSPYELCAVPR
Method in brief: (§1)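 Single-point screen at 10 μM against human CYP2D6 or CYP3A4, using a VIVID CYP enzyme kit. Results were expressed as percentage inhibition.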

Rattus norvegicus [5] = assay: AUC (infinity) in Sprague-Dawley rat at 1 mg/kg, iv; type: ADME, organism-based, Plasma; design: time infinity, dose 1 mg/kg, route intravenous; details: in vivo
CYP3A4 = CYP3A4 (Homo sapiens, UniProt P08684); assay: Inhibition of human recombinant CYP3A4 at 10 uM after 5 mins by fluorescence assay
CYP3A4, sequence (P08684 whole entry): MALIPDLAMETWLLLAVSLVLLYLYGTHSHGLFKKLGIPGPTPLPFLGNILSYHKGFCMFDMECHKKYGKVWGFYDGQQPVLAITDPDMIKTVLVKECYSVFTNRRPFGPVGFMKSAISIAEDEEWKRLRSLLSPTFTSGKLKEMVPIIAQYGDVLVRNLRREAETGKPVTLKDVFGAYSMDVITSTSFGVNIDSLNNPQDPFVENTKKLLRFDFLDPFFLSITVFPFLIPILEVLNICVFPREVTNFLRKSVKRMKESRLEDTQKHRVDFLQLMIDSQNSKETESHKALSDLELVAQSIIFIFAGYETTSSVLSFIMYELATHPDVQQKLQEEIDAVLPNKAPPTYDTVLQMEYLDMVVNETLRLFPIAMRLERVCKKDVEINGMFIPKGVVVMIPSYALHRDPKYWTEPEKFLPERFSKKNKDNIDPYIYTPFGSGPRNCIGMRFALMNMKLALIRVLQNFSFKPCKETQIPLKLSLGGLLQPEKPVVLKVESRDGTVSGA
Method in brief: as §1

Mus musculus [6] = assay: Antidepressant activity in po dosed ICR mouse assessed as reduction in immobility time dosed 0.5 hrs before forced swimming test; type: functional, organism-based
Method in brief: (§2)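 ICR mice were tested in the Porsolt forced swimming test with a 30 min pretreatment. Doses were 2.5, 5.0 and 10.0 mg/kg IV or 10, 20 and 40 mg/kg PO. Read-out was immobility time, compared with vehicle. Venlafaxine was the positive control.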

Liver microsomes = assay: Stability in human liver microsomes assessed as compound remaining at 1 uM after 0.5 hrs by BD Gentest assay; type: ADME, Microsome
[7] = Tmax in Sprague-Dawley rat at 2 mg/kg, po; type: ADME, organism-based; design: dose 2 mg/kg, route oral; details: in vivo
Rattus norvegicus [8] = assay: Oral bioavailability in Sprague-Dawley rat at 2 mg/kg; type: ADME, organism-based; details: in vivo
[9] = Cmax in Sprague-Dawley rat at 2 mg/kg, po; type: ADME, organism-based; design: dose 2 mg/kg, route oral; details: in vivo
Mus musculus [10] = assay: Antidepressant activity in iv dosed ICR mouse assessed as reduction in immobility time dosed 0.5 hrs before forced swimming test; type: functional, organism-based
Method in brief: as §2

[11] = Terminal half life in Sprague-Dawley rat at 2 mg/kg, po; type: ADME, organism-based; design: dose 2 mg/kg, route oral; details: in vivo, read-out: beta t1/2 (converted)
[12] = target: T2, Sodium-dependent noradrenaline transporter; type: cell-based, HEK293
[13] = AUC (all) in Sprague-Dawley rat at 2 mg/kg, po; type: ADME, organism-based; design: dose 2 mg/kg, route oral; details: plasma
Rattus norvegicus [14] = assay: AUC (infinity) in Sprague-Dawley rat at 2 mg/kg, po; type: ADME, organism-based, Plasma; design: time infinity, dose 2 mg/kg, route oral; details: in vivo
[15] = Cmax in Sprague-Dawley rat at 1 mg/kg, iv; type: ADME, organism-based; design: dose 1 mg/kg, route intravenous; details: in vivo
[16] = Ratio of drug level from brain to plasma in ICR mouse at 10 mg/kg, ip from 30 mins to 3 hrs by LC-MS/MS analysis; type: ADME, organism-based; design: dose 10 mg/kg, route intraperitoneal; details: read-out: BPR
[17] = target: T3, Sodium-dependent dopamine transporter; type: cell-based, HEK293
[18] = Terminal half life in Sprague-Dawley rat at 1 mg/kg, iv; type: ADME, organism-based; design: dose 1 mg/kg, route intravenous; details: in vivo, read-out: beta t1/2 (converted)
[19] = AUC (all) in Sprague-Dawley rat at 1 mg/kg, iv; type: ADME, organism-based; design: dose 1 mg/kg, route intravenous; details: plasma
Rattus norvegicus [20] = assay: Apparent volume of distribution during terminal phase in Sprague-Dawley rat at 1 mg/kg, iv; type: ADME, organism-based; design: dose 1 mg/kg, route intravenous; details: in vivo
[21] = Apparent volume of distribution during terminal phase in Sprague-Dawley rat at 2 mg/kg, po; type: ADME, organism-based; design: dose 2 mg/kg, route oral; details: in vivo, read-out: Vz/F
[22] = target: T1, Sodium-dependent serotonin transporter; type: cell-based, HEK293
Target sequence in this assay (P31645 whole entry): as the sequence (P31645 whole entry, looked up) above

[23] = Apparent oral clearance in Sprague-Dawley rat at 2 mg/kg, po; type: ADME, organism-based; design: dose 2 mg/kg, route oral; details: in vivo
[24] = Mean residence time ( 0 to t ) in Sprague-Dawley rat at 1 mg/kg, iv; type: ADME, organism-based; design: dose 1 mg/kg, route intravenous; details: in vivo
[25] = Apparent oral clearance in Sprague-Dawley rat at 1 mg/kg, iv; type: ADME, organism-based; design: dose 1 mg/kg; details: in vivo
[26] = Mean residence time ( 0 to t ) in Sprague-Dawley rat at 2 mg/kg, po; type: ADME, organism-based; design: dose 2 mg/kg, route oral; details: in vivo
[27] = target: Voltage-gated inwardly rectifying potassium channel KCNH2 (Homo sapiens, UniProt Q12809); assay: Inhibition of human ERG expressed in CHOK1 cells by patch clamp technique; type: cell-based, CHO-K1
Voltage-gated inwardly rectifying potassium channel KCNH2, sequence (Q12809 whole entry): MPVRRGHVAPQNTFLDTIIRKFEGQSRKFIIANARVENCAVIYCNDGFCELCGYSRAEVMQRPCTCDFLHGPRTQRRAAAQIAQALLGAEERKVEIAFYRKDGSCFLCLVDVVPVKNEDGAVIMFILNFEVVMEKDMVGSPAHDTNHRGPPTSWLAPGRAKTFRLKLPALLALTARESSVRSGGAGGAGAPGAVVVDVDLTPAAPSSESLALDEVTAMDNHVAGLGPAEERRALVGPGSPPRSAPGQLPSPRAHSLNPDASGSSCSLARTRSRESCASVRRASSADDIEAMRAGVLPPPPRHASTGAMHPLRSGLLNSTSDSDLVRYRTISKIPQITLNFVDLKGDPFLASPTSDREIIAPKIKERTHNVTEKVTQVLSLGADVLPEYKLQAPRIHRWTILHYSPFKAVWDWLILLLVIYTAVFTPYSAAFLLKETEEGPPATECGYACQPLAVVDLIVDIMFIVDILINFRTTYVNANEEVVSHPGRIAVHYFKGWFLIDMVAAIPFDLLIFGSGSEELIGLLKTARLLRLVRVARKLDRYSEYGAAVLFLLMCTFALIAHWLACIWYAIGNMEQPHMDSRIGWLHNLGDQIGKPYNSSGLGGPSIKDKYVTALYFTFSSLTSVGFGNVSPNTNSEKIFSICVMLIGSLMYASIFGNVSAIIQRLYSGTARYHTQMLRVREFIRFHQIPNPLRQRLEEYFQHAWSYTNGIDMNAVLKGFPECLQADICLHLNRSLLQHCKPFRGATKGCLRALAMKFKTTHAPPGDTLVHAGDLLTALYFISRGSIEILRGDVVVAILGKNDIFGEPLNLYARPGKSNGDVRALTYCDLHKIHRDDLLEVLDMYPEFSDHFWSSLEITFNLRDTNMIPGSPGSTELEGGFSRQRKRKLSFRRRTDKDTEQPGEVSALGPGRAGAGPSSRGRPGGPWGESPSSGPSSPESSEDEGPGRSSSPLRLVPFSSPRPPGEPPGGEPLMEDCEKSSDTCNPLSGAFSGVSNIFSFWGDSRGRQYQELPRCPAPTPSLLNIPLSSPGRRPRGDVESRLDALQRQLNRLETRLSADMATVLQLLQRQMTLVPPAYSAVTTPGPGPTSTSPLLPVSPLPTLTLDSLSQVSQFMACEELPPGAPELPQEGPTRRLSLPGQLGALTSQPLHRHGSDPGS

## Fc1cc(C(Oc2ccccc2F)C2CNC2)ccc1Cl (centres undefined)
[1]
  inhibition: 41%
[2]
  inhibition: 81%
[3]
  inhibition: 29%

## c1ccc(COC(c2ccccc2)C2CNC2)cc1 (centres undefined)
[1]
  inhibition: 12%
[2]
  inhibition: 9.4%
[3]
  inhibition: 2%

## COc1ccc(C(CN(C)C)C2(O)CCCCC2)cc1 (centres undefined)
Mus musculus [4]
  Activity: Active

## COC(c1ccc(Cl)c(Cl)c1)C1CNC1 (centres undefined)
[1]
  inhibition: 16%
[2]
  inhibition: 47%
[3]
  inhibition: 22%

## Clc1ccc(C(Oc2ccccc2)C2CNC2)cc1 (centres undefined)
[1]
  inhibition: 22%
[2]
  inhibition: 68%
[3]
  inhibition: 36%

## CCOC(c1ccc(Cl)c(Cl)c1)C1CNC1 (centres undefined)
[1]
  inhibition: 28%
[2]
  inhibition: 49%
[3]
  inhibition: 30%

## CCOC(c1ccc(Cl)cc1)C1CNC1 (centres undefined)
[1]
  inhibition: 4.6%
[2]
  inhibition: 10%
[3]
  inhibition: 7.3%

## OC(c1ccc(Cl)cc1)C1CNC1 (centres undefined)
[1]
  inhibition: 2%
[2]
  inhibition: 3.5%
[3]
  inhibition: 2.1%

## COC(c1ccccc1)C1CNC1 (centres undefined)
[1]
  inhibition: 3.3%
[2]
  inhibition: 1.5%
[3]
  inhibition: 2.2%

## Cl.c1ccc(OC(c2ccc3ccccc3c2)C2CNC2)cc1 (centres undefined)
CYP2D6
  inhibition at 5 min, 10 µM: 16%
[1]
  inhibition: 64%
Rattus norvegicus [5]
  AUC: 159.7 ng·h/mL
CYP3A4
  inhibition at 5 min, 10 µM: 12%
Mus musculus [6]
  Activity: Dose-dependent effect
Liver microsomes
  Stability: Stable
[2]
  inhibition: 90%
[7]
  Tmax: 1.3 h
Rattus norvegicus [8]
  F: 5.8%
[9]
  Cmax: 5.6 ng/mL
Mus musculus [10]
  Activity: Dose-dependent effect
[11]
  half-life: 3.3 h
[12]
  pIC50: 8.51
[13]
  AUC: 17.9 ng·h/mL
Rattus norvegicus [14]
  AUC: 41.7 ng·h/mL
[15]
  Cmax: 112 ng/mL
[16]
  Kp: 2.7
Mus musculus [4]
  Activity: Active
[3]
  inhibition: 64%
[17]
  pIC50: 7.46
[18]
  half-life: 1.4 h
[19]
  AUC: 153 ng·h/mL
Rattus norvegicus [20]
  Vz/F: 13.1 L/kg
[21]
  Vd/F: 241 L/kg
[22]
  pIC50: 8.08
[23]
  CL/F: 812 mL/min/kg
[24]
  MRT last: 1.73 h
[25]
  CL/F: 107 mL/min/kg
[26]
  MRT last: 2 h

## COC(c1ccc(Cl)cc1)C1CNC1 (centres undefined)
[1]
  inhibition: 3.9%
[2]
  inhibition: 7.7%
[3]
  inhibition: 2.6%

## Clc1ccc(C(OCc2ccccc2)C2CNC2)cc1 (centres undefined)
[1]
  inhibition: 12%
[2]
  inhibition: 16%
[3]
  inhibition: 5.7%

## c1ccc(OC(c2ccccc2)C2CNC2)cc1 (centres undefined)
[1]
  inhibition: 25%
[2]
  inhibition: 18%
[3]
  inhibition: 9.3%

## Clc1ccc(C(Oc2ccccc2)C2CNC2)cc1Cl (centres undefined)
[1]
  inhibition: 16%
[2]
  inhibition: 89%
[3]
  inhibition: 58%

## CCOC(c1ccccc1)C1CNC1 (centres undefined)
[1]
  inhibition: 4%
[2]
  inhibition: 4.5%
[3]
  inhibition: 3%

## CNCCC(Oc1ccccc1OC)c1ccccc1 (centres undefined)
[1]
  inhibition: 9.9%
[3]
  inhibition: 9.8%

## CCCOC(c1ccc(Cl)c(Cl)c1)C1CNC1 (centres undefined)
[1]
  inhibition: 39%
[2]
  inhibition: 87%
[12]
  pIC50: 8.00
[3]
  inhibition: 74%
[17]
  pIC50: 7.49
[22]
  pIC50: 7.36

## CCCOC(c1ccc2ccccc2c1)C1CNC1.Cl (centres undefined)
[1]
  inhibition: 77%
Rattus norvegicus [5]
  AUC: 214.6 ng·h/mL
Liver microsomes
  Stability: Stable
[2]
  inhibition: 87%
[7]
  Tmax: 1 h
Rattus norvegicus [8]
  F: 5.7%
[9]
  Cmax: 7.3 ng/mL
[11]
  half-life: 4.8 h
[12]
  pIC50: 7.92
[27]
  pIC50: 6.01
[13]
  AUC: 23.9 ng·h/mL
Rattus norvegicus [14]
  AUC: 49.4 ng·h/mL
[15]
  Cmax: 198 ng/mL
[16]
  Kp: 0.86
[3]
  inhibition: 48%
[17]
  pIC50: 7.14
[18]
  half-life: 0.7 h
[19]
  AUC: 211 ng·h/mL
Rattus norvegicus [20]
  Vz/F: 4.8 L/kg
[21]
  Vd/F: 249 L/kg
[22]
  pIC50: 8.17
[23]
  CL/F: 775 mL/min/kg
[24]
  MRT last: 0.9 h
[25]
  CL/F: 78.3 mL/min/kg
[26]
  MRT last: 2.2 h

## Fc1cc(C(Oc2ccccc2)C2CNC2)ccc1Cl (centres undefined)
[1]
  inhibition: 49%
[2]
  inhibition: 76%
[12]
  pIC50: 7.68
[3]
  inhibition: 30%
[17]
  pIC50: 6.83
[22]
  pIC50: 6.85

## OC(c1ccccc1)C1CNC1 (centres undefined)
[1]
  inhibition: 1.7%
[2]
  inhibition: 0.2%
[3]
  inhibition: 3.9%

## Clc1ccc(C(OCc2ccccc2)C2CNC2)cc1Cl (centres undefined)
[1]
  inhibition: 12%
[2]
  inhibition: 30%
[3]
  inhibition: 12%

## Clc1ccc(OC(c2ccc3ccccc3c2)C2CNC2)cc1Cl (centres undefined)
CYP2D6
  inhibition at 5 min, 10 µM: 25%
[1]
  inhibition: 28%
CYP3A4
  inhibition at 5 min, 10 µM: 41%
[2]
  inhibition: 79%
[12]
  pIC50: 7.80
[3]
  inhibition: 68%
[17]
  pIC50: 7.27
[22]
  pIC50: 7.46

## Fc1ccc(C(OCCN2CCN(CCCc3ccccc3)CC2)c2ccc(F)cc2)cc1
[1]
  inhibition: 1.9%
[2]
  inhibition: -5.9%
